This note sets out measurements from PubChem BioAssay.

The source made the active and inactive calls.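 Rule for the calls, unless noted: active = GFP response above 150% of the DMSO level; inconclusive = fewer than 70 events counted for a yeast strain; inactive = the rest.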

Test [1] in a line: hit retest on RPL19A-GFP reporter strain – cell-based, S. cerevisiae, flow cytometry, cherry picks, mother/daughter gates, confirmation (AID 2270;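 active = GFP response below 50% of the DMSO control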). As to conditions: 3 h, at 10 µM, stronger effect = lower value, 100 = same GFP as DMSO wells. On the technique in general: A flow cytometer gives signals particle by particle.
The nature of test [2]: yeast TOR pathway reporter LAP4-GFP change – cell-based, cherry picks, flow cytometry, mother/daughter gates, confirmation (AID 2271;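 active = GFP response above 150% of the DMSO control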;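 note: ratio of sample to DMSO plate mean so 100% equals DMSO level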). To be noted: S. cerevisiae LAP4-GFP strain, 3 h, at 10 µM, stronger effect = higher value, 100 means same as DMSO control. In a few lines:
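Test system: GFP-fusion yeast strain / Amount: 0.2 OD600 cells / Buffer or medium: SC medium / Dosing: 10 µM single dose / Incubation: compound exposure 3 h at 30 °C, end-over-end rotation / Detection: HT flow cytometry, GFP fluorescence channel / Evaluation: median GFP fluorescence as percent of plate-mean DMSO wells / Control set: DMSO-only negative wells, rapamycin 400 ng/mL positive wells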

Test [3] is described as follows: TOR pathway reporter MEP2-GFP, retest of hits – S. cerevisiae, flow cytometry GFP, cherry picks, confirmation (AID 2272;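 active = GFP response above 150% of the DMSO control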;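 note: ratio of well signal to plate DMSO mean so 100% equals DMSO level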). As to conditions: S. cerevisiae MEP2-GFP strain, 3 h, at 10 µM, stronger effect = higher value.
A short description of test [4]: yeast AGP1-GFP fluorescence change, single-dose – cell-based, flow cytometry, S. cerevisiae, cherry picks, confirmation (AID 2273).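 Note: median GFP channel fluorescence over the whole cell population gate.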 As to conditions: S. cerevisiae AGP1-GFP strain, 3 h, at 10 µM.
Test [5] can be described thus: TOR pathway CIT2 reporter hit retest – S. cerevisiae, GFP fusion, cherry picks, mother/daughter gates, confirmation (AID 2274). As to conditions: S. cerevisiae CIT2-GFP strain, flow cytometry, 3 h, at 10 µM, stronger effect = higher value.
Setting [6] is: measured here: daughter cell gate.
Setting [7] is: measured here: mother cell gate.
Where [8] appears, read: measured here: daughter cell gate response.
[9] abbreviates: measured here: mother cell gate response.

With `Cc1cc(=O)oc2c(C(=O)/C=C\c3cccs3)c(O)ccc12`, the GFP response vs DMSO in test [1] is 98% (inactive); in test [1] (setting [6]) it was 100%; in test [1] (setting [7]) it was 95.3%; in test [3], 107% (inactive). The GFP response relative to DMSO in test [2] is 145% (inactive); in test [2] (setting [8]), 136%; in test [2] (setting [9]) it was 154%. Further, the GFP response, % of DMSO in test [4] was 101% (inactive); in test [5], 95.9% (inactive); in test [5] (setting [6]), 99.2%; in test [5] (setting [7]), 91.9%.

With `COc1ccccc1/C=C/C=N/NC(=O)c1cccs1`, the GFP response vs DMSO was 97.8% (inactive) in test [1], 97.3% in test [1] (setting [6]), 97.5% in test [1] (setting [7]) and 107% (inactive) in test [3]. Besides, the GFP response relative to DMSO in test [2] was 99.8% (inactive); in test [2] (setting [8]) it was 95.6%; in test [2] (setting [9]), 102%. The GFP response, % of DMSO in test [4] is 100% (inactive); in test [5] it was 99.1% (inactive); in test [5] (setting [6]), 96.5%; in test [5] (setting [7]) it was 97.7%.

On to `CC1=NNC(=O)/C1=C\c1cn(-c2ccccc2)nc1-c1ccc(Cl)cc1`, for which the GFP response vs DMSO in test [1] is 97.6% (inactive); in test [1] (setting [6]) it was 98.3%; in test [1] (setting [7]) it was 98.5%; in test [3] it was 101% (inactive). Also, the GFP response relative to DMSO in test [2] was 107% (inactive); in test [2] (setting [8]), 101%; in test [2] (setting [9]), 114%. Besides, the GFP response, % of DMSO in test [4] was 105% (inactive); in test [5], 97.2% (inactive); in test [5] (setting [6]) it was 96.8%; in test [5] (setting [7]), 95.7%.

As for `Oc1c(C(Nc2cccc(C(F)(F)F)c2)c2ccncc2)ccc2cccnc12` (centres undefined), the GFP response vs DMSO was 105% (inactive) in test [1], 104% in test [1] (setting [6]), 102% in test [1] (setting [7]) and 112% (inactive) in test [3]. Besides, the GFP response relative to DMSO was 135% (inactive) in test [2], 120% in test [2] (setting [8]) and 136% in test [2] (setting [9]). In addition, the GFP response, % of DMSO in test [4] is 94% (inactive); in test [5], 99.3% (inactive); in test [5] (setting [6]) it was 102%; in test [5] (setting [7]), 94.5%.

Regarding `Cc1sc(NC(=O)c2ccco2)nc1-c1ccccc1`, the GFP response vs DMSO in test [1] is 93.8% (inactive); in test [1] (setting [6]), 92.2%; in test [1] (setting [7]) it was 93.6%; in test [3] it was 102% (inactive). For the same molecule, the GFP response relative to DMSO in test [2] is 111% (inactive); in test [2] (setting [8]) it was 105%; in test [2] (setting [9]), 113%. For the same molecule, the GFP response, % of DMSO in test [4] was 89.5% (inactive); in test [5], 102% (inactive); in test [5] (setting [6]) it was 98.1%; in test [5] (setting [7]) it was 101%.

Consider `COc1ccc(C2c3c(oc4ccccc4c3=O)C(=O)N2CCN2CCOCC2)cc1OC` (centres undefined), for which the GFP response vs DMSO is 103% (inactive) in test [1], 95.3% in test [1] (setting [6]), 101% in test [1] (setting [7]) and 172% (inactive) in test [3]. For the same molecule, the GFP response relative to DMSO is 119% (inactive) in test [2], 116% in test [2] (setting [8]) and 114% in test [2] (setting [9]). The GFP response, % of DMSO was 105% (inactive) in test [4], 129% (inactive) in test [5], 116% in test [5] (setting [6]) and 113% in test [5] (setting [7]).

As for `CCOc1cc(/C=C2/N=C(c3ccc4c(c3)OCO4)OC2=O)ccc1OC(C)=O`, the GFP response vs DMSO is 92% (inactive) in test [1], 87.5% in test [1] (setting [6]), 94.2% in test [1] (setting [7]) and 101% (inactive) in test [3]. The figures for the GFP response relative to DMSO in test [2], in test [2] (setting [8]) and in test [2] (setting [9]) were 95.7% (inactive), 95.9% and 96.2%, respectively. The GFP response, % of DMSO in test [4] is 103% (inactive); in test [5], 97.3% (inactive); in test [5] (setting [6]) it was 95.6%; in test [5] (setting [7]) it was 98.1%.

As to `O=C(O)c1ccn2c(C(=O)c3ccc(Cl)cc3)c(-c3ccccc3)cc2c1`, the GFP response vs DMSO was 96.2% (inactive) in test [1], 92.3% in test [1] (setting [6]), 99.8% in test [1] (setting [7]) and 104% (inactive) in test [3]. For the same molecule, the GFP response relative to DMSO in test [2] is 114% (inactive); in test [2] (setting [8]) it was 107%; in test [2] (setting [9]) it was 115%. The GFP response, % of DMSO was 94.7% (inactive) in test [4], 92.1% (inactive) in test [5], 89% in test [5] (setting [6]) and 92.1% in test [5] (setting [7]).

On to `CNC(=O)c1c(O)c2cccc3c2n(c1=O)CC3`, for which the GFP response vs DMSO in test [1] was 102% (inactive); in test [1] (setting [6]), 99.1%; in test [1] (setting [7]), 103%; in test [3] it was 97.5% (inactive). Further, the GFP response relative to DMSO in test [2] is 94.2% (inactive); in test [2] (setting [8]), 90.7%; in test [2] (setting [9]), 94.6%. For the same molecule, the GFP response, % of DMSO was 100% (inactive) in test [4], 93.5% (inactive) in test [5], 90.9% in test [5] (setting [6]) and 93.3% in test [5] (setting [7]).
